The source of these data is PMC5026623 (Circulation research, 2016).

The assay addresses apoA1 (Homo sapiens, UniProt P02647). As to the kind of experiment: surface plasmon resonance, protein immobilised on CM5 chip. Type of assay: binding. The method, boiled down:
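Biosensor binding-kinetics run: apoA1 covalently coupled to a CM5 sensor chip, with apoA2 and apoE coupled the same way for comparison. Kinetics of test lipid binding to the immobilised protein recorded.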

apoA1, sequence (P02647 25-267): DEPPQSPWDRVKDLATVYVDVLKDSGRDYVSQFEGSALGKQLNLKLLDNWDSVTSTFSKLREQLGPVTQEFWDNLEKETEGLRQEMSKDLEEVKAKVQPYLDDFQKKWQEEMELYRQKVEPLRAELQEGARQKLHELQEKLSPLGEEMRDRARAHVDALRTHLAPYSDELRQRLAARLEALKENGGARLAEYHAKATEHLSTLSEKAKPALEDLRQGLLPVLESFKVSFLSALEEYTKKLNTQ

In turn, PIP2 displayed a Kd of 140 nM.

For orientation: Kd means the equilibrium constant for the complex coming apart. The low end stands for tighter binding, the high end for weaker binding.
